Compounds with a hit are over-represented: about 2.3% of the library has one in this group of screens.
TRPC6 inh: blocks the mouse TRPC6 cation channel. Q61143. hit rate 1.1% among 310,000. B-score at 10 µM. HEK293-TRPC6, membrane potential dye, ACh-evoked depolarization; active compounds read low. AID 2553;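 active means B-score under library mean minus 3 SD, initial fluorescence not abnormally high, positive integrated signal ratio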;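 further: B-score derived from integrated fluorescence ratio over the kinetic read; more negative B-score means stronger inhibition of depolarization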
TRPC4 PAM: allosterically enhances the mouse TRPC4 cation channel | HEK293 TRPC4beta/mu-opioid, DAMGO EC20, Fluo-4 Ca2+ flux; active compounds read high | B-score at 10 µM | hit rate 0.42% among 310,000 | Q9QUQ5;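 active means B-score of calcium response area above 5 SD of library B-scores, with initial fluorescence ratio within 5 SD of library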;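 further: B-score of integrated fluorescence ratio over time as area under calcium response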
TRPC6 activator: activators of mouse TRPC6 channel | B-score at 10 µM | AID 2550 | HEK293-TRPC6 membrane potential dye fluorescence; active compounds read high | hit rate 0.13% among 310,000 | Q61143;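 active means B-score of the integrated fluorescence ratio above library mean plus 3 SD, and starting fluorescence ratio within library mean plus 5 SD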;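 further: higher score means more depolarization so channel activation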
TRPC4 act: TRPC4 (mouse) channel activation; Q9QUQ5; HEK293 TRPC4beta/mu-opioid, Fluo4 calcium fluorescence; active compounds read high; B-score at 10 µM; hit rate 0.49% among 310,000; AID 2237;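 active means B-score above 5 SD of library B-scores, and initial fluorescence ratio not above library mean plus 5 SD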;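 further: positive B-score marks a calcium rise read as TRPC4 activation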
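Assay system: HEK293 stable line with TRPC4beta plus mu-opioid receptor. Times: dye 45 min RT, read 110 s. Measured by: kinetic Fluo4 calcium fluorescence. Measure: B score of integrated ratio. Controls: assay buffer as low control, maximal DAMGO as high control.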
TRPC4 inh: blocks the mouse TRPC4 cation channel | Q9QUQ5 | HEK293 TRPC4beta/mu-opioid, DAMGO-evoked Fluo4 calcium flux; active compounds read low | B-score at 10 µM | hit rate 0.39% among 300,000 | AID 2247;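 active means B-score over 3 SD under the library average, no early fluorescence shift, positive overall ratio signal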
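System: stable TRPC4beta/mu-opioid receptor HEK293 cells; Dosing: single-point compound dosing; Measured by: Fluo4 Ca2+ flux fluorescence; Read-out basis: per-well B score of integrated baseline-normalized Fluo4 ratio.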
Numbers without * were called inactive; i = inactive.

SMILES	TRPC6 inh	TRPC4 PAM	TRPC6 activator	TRPC4 act	TRPC4 inh
CC(C)(CN)CC(=O)O	i	i	i	i	i
O=C(COc1ccc2ccc(=O)oc2c1)N1CCC(C(=O)O)(c2ccccc2)CC1	i	i	i	i	i
C=CCOC(=O)C1=C(C)OC(N)=C(C#N)[C@@]12C(=O)N(CC(N)=O)c1ccccc12	i	22*	i	i	i
CC1CCCC(C)N1/N=C/c1c[nH]c2ccc(Br)cc12 (centres undefined)	i	34*	i	i	i
COc1ccc(C(CNC(=O)c2ccc3c(c2)CCC3)N(C)C)cc1 (centres undefined)	i	i	i	209*	i
Cc1ccc(-c2cc(-c3ccc(C)cc3)[n+](-c3ccc(C(=O)[O-])cc3)c(-c3ccc(C)cc3)c2)cc1	i	i	i	60*	i
CC/C(=C\C=C\[C@@H]1C=C[C@@H]2CCC[C@H]2[C@@H]1C(=O)c1ccc[nH]1)[C@@H]1O[C@@H]([C@@H](C)C(=O)O)CC[C@@H]1C	i	i	i	67*	i
CC(C)[N+]12CCC(CC1)C(C(O)(c1ccccc1)c1ccccc1)C2 (centres undefined)	i	i	i	i	i
CCN(CC)P(=O)(c1n(CC)cc[n+]1CC)N(CC)CC	i	i	i	i	i
COc1cc(OC)c(OC)cc1CNCCc1ccc(OC)c(OC)c1	i	i	i	i	i
O=C(O)c1ccccc1-c1ccc(C=C2C(=O)N(c3ccccc3)C(=S)N(c3ccccc3)C2=O)o1	i	i	i	i	i
CN(C)C1(CNC(=O)c2ccc(Cl)c(S(=O)(=O)NCc3ccco3)c2)CCCCC1	i	i	i	73*	i
CC(C)Oc1cc(-n2c(=S)[nH]c3ccccc3c2=O)c(Cl)cc1Cl	i	12*	i	i	i
CN1C(=O)/C(=C\c2ccc(N3CCCCC3)o2)C(=O)NC1=S	i	i	i	i	i
CCOC(=O)C1(c2ccccc2)CCN(CCC(=O)Nc2ccccc2OC)CC1	i	i	i	50*	i
CCc1ccc(CNCCc2ccc(F)cc2)cc1	i	i	i	i	i
CC1(C)CN(S(=O)(=O)OCC(Cl)(Cl)Cl)C(=O)N1	i	i	i	i	i
COc1ccc(CNC(=O)/C=C/c2ccc3[nH]cc(CCN(C)C)c3c2)cc1	i	i	i	45*	i
CN(C)C(=O)Oc1ccc2c(c1)O/C(=C\c1cccc(Cl)c1)C2=O	i	i	i	i	i
CN(C)C(CNC(=O)Cc1c(Cl)cccc1Cl)c1ccccc1 (centres undefined)	i	i	i	219*	i
COC[C@]12CN(C)C3C4[C@H](OC)[C@H]1C3([C@@H](OC)C[C@H]2O)[C@@H]1C[C@@]2(O)[C@H](OC(=O)c3ccccc3)[C@@H]1[C@]4(OC(C)=O)[C@@H](O)[C@@H]2OC	i	i	i	i	i
CCNc1cc(N2CCN(C)CC2)ccc1[N+](=O)[O-]	i	i	i	i	i
CN1C(C(=O)N2CCC3(CC2)OCCO3)=CC(c2ccc(F)cc2)=NS1(=O)=O	i	i	i	i	i
CN(C)c1ccc(-[n+]2c(-c3ccccc3)cc(-c3ccccc3)cc2-c2ccccc2)cc1	i	11*	i	i	i
O=C(c1ccc2c3c(cccc13)CC2)C1CCCN(CC2CC2)C1 (centres undefined)	i	i	i	158*	i
SMILES	TRPC6 inh	TRPC4 PAM	TRPC6 activator	TRPC4 act	TRPC4 inh
COC(=O)C1=C(c2cc3ccccc3o2)C[C@@H]2CC[C@H]1N2C(=O)NCc1ccco1	i	i	i	i	i
Cc1nc2ccccc2c(=O)n1/N=C/c1cc(Br)cc(Br)c1O	i	i	i	i	i
Cc1ccc(C(=O)NC2CC3CCC(C2)N3)cc1 (centres undefined)	i	i	i	i	-5*
O=C(O)Cc1cnc[nH]1	i	i	i	i	i
O=C(Nc1ccccc1F)OC1CN2CCC1CC2 (centres undefined)	i	i	i	i	i
Clc1ccc2c(c1)C(c1ccccc1Cl)=NCc1nnc(N3CCN(CCOc4ccccc4)CC3)n1-2	i	29*	i	i	i
C/C(CC(c1ccccc1)c1c(O)c2ccccc2oc1=O)=N\Nc1ccc([N+](=O)[O-])cc1[N+](=O)[O-] (centres undefined)	i	i	i	i	i
CCOC(=O)c1ccc(-[n+]2c(-c3ccccc3)cc(-c3ccccc3)cc2-c2ccccc2)cc1	i	i	i	i	i
O=[N+]([O-])c1cc2c(cc1CNCCc1ccc3c(c1)OCO3)OCO2	i	i	i	90*	-8*
Cc1cc(NCCN)nc2ccccc12	i	28*	i	i	i
COc1cc2c(cc1O)CC1c3c(cc(O)c(OC)c3-2)CCN1C (centres undefined)	i	i	i	i	i
COC(=O)C1=CCCN(C)C1	i	i	i	99*	i
CC(N)Cc1c[nH]c2c1ccc1ccccc12 (centres undefined)	i	i	i	92*	i
Clc1ccc(CCNCc2ccncc2)c(Cl)c1	i	i	i	50*	i
CC(=O)N1N=C(c2c(O)n(C)c(=O)n(C)c2=O)CC1c1ccccc1 (centres undefined)	i	i	i	i	i
Cc1cccc(N=Cc2c(O)n(-c3ccccc3C)c(=O)[nH]c2=O)c1	i	24*	i	i	i
CCN1C[C@]2(C)CC[C@H](OC)[C@]34C2[C@H](OC(C)=O)[C@@]2(OCO[C@@]25C[C@H](OC)[C@H]2C[C@]3(O)C5[C@H]2OC)[C@@H]14	i	i	i	i	i
CCOC(=O)C1(CCc2ccccc2)CCN(Cc2ccc(NC(C)=O)cc2)CC1	i	i	i	104*	i
O=C(N/N=C/c1c(O)n(Cc2ccco2)c(=O)[nH]c1=O)c1ccccc1O	i	i	i	i	i
Cc1cc(-c2ccccc2)cc(C)[n+]1Cc1ccccc1	i	i	i	106*	i
COc1ccc2[nH]cc(CCN(C)C)c2c1	i	19*	i	i	i
CN1CCN(Cc2cn(C)c3ccccc23)CC1CCO (centres undefined)	i	i	i	i	i
COc1ccc(C[C@@H]2c3cc(O)c(OC)cc3CCN2C)cc1O	i	17*	i	i	i
C=CCN1CC[C@]23c4c5ccc(O)c4O[C@H]2/C(=N/NC(=O)c2ccccc2)CC[C@@]3(O)[C@H]1C5	i	i	i	49*	i
COc1cc(OC)c(OC)cc1CNCCc1cccc(F)c1	i	i	i	i	i
